According to paper PMC11564562 (Scientific Reports, 2024):

Assays:
[1] = test system: MCF-7 breast cancer cells; test: MTT cytotoxicity assay, MCF-7; type: cell-based; conditions: Homo sapiens, MCF7, 72 h, read-out: IC50 cytotoxicity against MCF-7 cells
How it was run: (§1)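 MTT assay: cells cultured at 37 °C in 5% CO2 with 10% FBS and penicillin/streptomycin, HeLa in DMEM and MCF-7 in RPMI 1640. Seeded at 5,000 cells/well and left to adhere 24 h, then exposed 72 h to 0.1, 1, 10 and 100 µM test compound, diluted from 10 mM DMSO stocks in medium. MTT (5 mg/mL) added for 3 h, formazan dissolved in DMSO, absorbance read. Blank-corrected % survival taken relative to untreated cells; IC50 calculated; mean ± SD, n = 3; doxorubicin as positive control.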

[2] = test system: HeLa cells; test: MTT cytotoxicity assay, HeLa; type: cell-based; conditions: Homo sapiens, 72 h, read-out: IC50 cytotoxicity against HeLa cells
How it was run: as §1

[3] = test system: Hsp90 protein level in MCF-7 cells; test: Hsp90 protein level assay; type: cell-based, human; conditions: 10 µM, control (untreated) cells 5.54 ng/mL
How it was run: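 Sandwich ELISA kit quantifying intracellular Hsp90 in MCF-7 cells against untreated cells. Standards and samples incubated 2 h at 37 °C, then biotinylated antibody 1 h at 37 °C, three washes, HRP-avidin 1 h at 37 °C, washes, TMB 15–30 min at 37 °C. Stop solution added and absorbance read at 450 nm. Experiment run in triplicate (n = 3); significance set at p < 0.05.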

`C=CCNC1=C2C[C@@H](C)C[C@H](OC)[C@H](O)[C@@H](C)/C=C(\C)[C@H](OC(N)=O)[C@@H](OC)/C=C\C=C(/C)C(=O)NC(=CC1=O)C2=O` [17-AAG, Tanespimycin, reference compound] was tested, and the IC50 [1] was 0.1 µM.

In the case of `COc1ccc(-c2noc(N)c2C#N)c(OC)c1` [compound 1, 5-amino-(2,4-dimethoxyphenyl) isoxazole-4-carbonitrile], the IC50 [2] is reported as 7.91 µM, the IC50 [1] is reported as 0.31 µM and the “Hsp90 protein level after treatment” value [3] is reported as 4.85 ng/mL.

Work on `COc1ccc(-c2noc(NC(=O)c3ccccc3)c2C#N)c(OC)c1` [compound 2, N-(4-cyano-3(2,4-dimethoxyphenyl)isoxazol-5-yl) benzamide] yielded an IC50 [2] greater than 100 µM and an IC50 [1] of no less than 100 µM.

`COc1ccc(-c2noc(NC(=O)c3ccc(Cl)cc3)c2C#N)c(OC)c1` [compound 3, N-(4-cyano-3-(2,4-dimethoxyphenyl)isoxazol-5-yl)-4-chlorobenzamide] showed an IC50 [2] of 3.61 µM and an IC50 [1] of 68.3 µM.

`COc1ccc(-c2noc(NC(=O)c3ccc(C(F)(F)F)cc3)c2C#N)c(OC)c1` [compound 4, N-(4-cyano-3-(2,4-dimethoxyphenyl)isoxazol-5-yl)-4-(trifluoromethyl)benzamide] was tested, and the IC50 [2] was 19.4 µM, the IC50 [1] was 50.6 µM and the “Hsp90 protein level after treatment” value [3] was 2.81 ng/mL.

`COc1ccc(-c2noc(NC(=O)c3ccc(F)cc3)c2C#N)c(OC)c1` [compound 8, N-(4-cyano-3(2,4-dimethoxyphenyl)isoxazol-5-yl)-4-fluorobenzamide] gave an IC50 [2] of 31.9 µM and an IC50 [1] of 54.1 µM.
